In ChEMBL document CHEMBL1649436, “Antiviral activity of MK-4965, a novel nonnucleoside reverse transcriptase inhibitor” (Antimicrob Agents Chemother, 2009):

What was measured:
[1] = system: Human immunodeficiency virus 1; test: Selectivity ratio of IC50 for HIV1 isolate R8 reverse transcriptase Y181C mutant to IC50 for HIV1 isolate R8 reverse transcriptase
[2] = system: Human immunodeficiency virus 1; test: Ratio of EC95 for HIV1 isolate R8 harboring reverse transcriptase K103N and Y181C mutant in presence of 50% human serum to EC95 for HIV1 isolate R8 harboring reverse transcriptase K103N and Y181C mutant in presence of 10% FBS; type: functional
Outline: (§1)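 Ratios of EC95 values from the MT-4 multiple-cycle assay: R8 variants infected 24 h at low MOI, then reseeded in RPMI 1640 with 10% FBS or 50% type AB human serum with threefold dilutions (833–0.32 nM) for 72 h; p24 by AlphaScreen; EC95 = lowest concentration cutting p24 ≥95% versus untreated controls.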

[3] = system: Human immunodeficiency virus 1; test: Antiviral activity against HIV1 isolate R8 harboring reverse transcriptase K103N and Y181C mutant infected in human MT4 cells assessed as inhibition of viral replication after 72 hrs in presence of 50% human serum; type: functional; settings: Human immunodeficiency virus 1, isolate R8, MT4, 72 h
Outline: (§2)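 Multiple-cycle assay: MT-4 cells (2.5 × 10^5) infected with R8-based virus at low MOI, no inhibitor, 24 h at 37°C, 5% CO2; washed, reseeded at 5 × 10^4 cells in RPMI 1640 with 10% FBS or 50% type AB human serum; threefold serial dilutions from 833 nM to 0.32 nM; 72 h; p24 in medium by AlphaScreen; EC95 = lowest concentration giving ≥95% p24 reduction versus untreated.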

[4] = system: Human immunodeficiency virus 1; test: Antiviral activity against HIV1 isolate R8 harboring wild type reverse transcriptase infected in human MT4 cells assessed as inhibition of viral replication after 72 hrs in presence of 10% FBS; type: functional; settings: Human immunodeficiency virus 1, isolate R8, MT4, 72 h; outline: as §2
[5] = Cytotoxicity against stationary-phase human CD4+ T cells after 24 to 72 hrs by alamar blue assay; type: cell-based; settings: T-cell
Outline: (§3)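 Cytotoxicity measured with Alamar blue after incubation at 37°C in 5% CO2 for 24, 48 or 72 h, in stationary and activated primary cells (CD4 cells, monocytes, PBMC, macrophages) and proliferating lines (MT4, SupT1, HL60).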

[6] = system: Human immunodeficiency virus 1; test: Antiviral activity against HIV1 isolate R8 harboring reverse transcriptase L100I mutant relative to drug-sensitive HIV1 CNDO; type: functional
Outline: (§4)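 Single-cycle PhenoScreen assay run by Monogram Biosciences, using viruses carrying RT sequences from clinical isolates, subtypes/CRFs or PI/NRTI-resistant clade B viruses; nine serial drug concentrations; activity expressed relative to drug-sensitive reference strain CNDO (protease and RT from NL4-3), with multidrug-resistant MDRC4 as assay-performance control.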

[7] = system: Human immunodeficiency virus 1; test: Antiviral activity against HIV1 clade A harboring mutant reverse transcriptase relative to HIV1 CNDO with wild type reverse transcriptase; type: functional
[8] = system: Human immunodeficiency virus 1; test: Antiviral activity against HIV1 clade D harboring mutant reverse transcriptase relative to HIV1 CNDO with wild type reverse transcriptase; type: functional
[9] = system: Human immunodeficiency virus 1; test: Antiviral activity against HIV1 clade C harboring mutant reverse transcriptase relative to HIV1 CNDO with wild type reverse transcriptase; type: functional
[10] = Cytotoxicity against activated human CD4+ T cells after 24 to 72 hrs by alamar blue assay; type: cell-based; settings: T-cell; outline: as §3
[11] = system: Human immunodeficiency virus 1; test: Antiviral activity against NRTI-, PI-resistant HIV1 harboring mutant reverse transcriptase relative to HIV1 CNDO with wild type reverse transcriptase; type: functional; outline: as §4
[12] = system: Human immunodeficiency virus 1; test: Antiviral activity against HIV1 isolate R8 harboring wild type reverse transcriptase infected in human MT4 cells assessed as inhibition of viral replication after 72 hrs in presence of 50% human serum; type: functional; settings: Human immunodeficiency virus 1, isolate R8, MT4, 72 h; outline: as §2
PBMC [13] = test: Cytotoxicity against stationary-phase human PBMC after 24 to 72 hrs by alamar blue assay; type: cell-based; outline: as §3
[14] = Cytotoxicity against stationary-phase human monocyte after 24 to 72 hrs by alamar blue assay; type: cell-based; outline: as §3
[15] = Cytotoxicity against human SupT1 cells after 24 to 72 hrs by alamar blue assay; type: cell-based; settings: SUP-T1; outline: as §3
MT4 = test: Cytotoxicity against human MT4 cells after 24 to 72 hrs by alamar blue assay; type: cell-based; outline: as §3
[16] = system: Human immunodeficiency virus 1; test: Antiviral activity against HIV1 isolate R8 harboring reverse transcriptase Y181C mutant infected in human MT4 cells assessed as inhibition of viral replication after 72 hrs in presence of 50% human serum; type: functional; settings: Human immunodeficiency virus 1, isolate R8, MT4, 72 h; outline: as §2
[17] = system: Human immunodeficiency virus 1; test: Antiviral activity against HIV1 isolate R8 harboring reverse transcriptase V106A, G190A and F227L mutant relative to drug-sensitive HIV1 CNDO; type: functional; outline: as §4
[18] = system: Human immunodeficiency virus 1; test: Antiviral activity against PI-resistant HIV1 harboring mutant reverse transcriptase relative to HIV1 CNDO with wild type reverse transcriptase; type: functional; outline: as §4
[19] = system: Human immunodeficiency virus 1; test: Antiviral activity against HIV1 isolate R8 harboring reverse transcriptase Y181C mutant infected in human MT4 cells assessed as inhibition of viral replication after 72 hrs in presence of 10% FBS; type: functional; settings: Human immunodeficiency virus 1, isolate R8, MT4, 72 h; outline: as §2
[20] = system: Human immunodeficiency virus 1; test: Antiviral activity against NRTI-resistant HIV1 harboring mutant reverse transcriptase relative to HIV1 CNDO with wild type reverse transcriptase; type: functional; outline: as §4
[21] = system: Human immunodeficiency virus 1; test: Ratio of EC95 for HIV1 isolate R8 harboring reverse transcriptase Y181C mutant in presence of 50% human serum to EC95 for HIV1 isolate R8 harboring reverse transcriptase Y181C mutant in presence of 10% FBS; type: functional; outline: as §1
[22] = system: Human immunodeficiency virus 1; test: Antiviral activity against HIV1 CRF01_AE harboring mutant reverse transcriptase relative to HIV1 CNDO with wild type reverse transcriptase; type: functional; outline: as §4
[23] = system: Human immunodeficiency virus 1; test: Antiviral activity against HIV1 clade B harboring mutant reverse transcriptase relative to HIV1 CNDO with wild type reverse transcriptase; type: functional
[24] = system: Human immunodeficiency virus 1; test: Antiviral activity against HIV1 isolate R8 harboring reverse transcriptase Y188L mutant relative to drug-sensitive HIV1 CNDO; type: functional; outline: as §4
PBMC [25] = test: Cytotoxicity against activated human PBMC after 24 to 72 hrs by alamar blue assay; type: cell-based; outline: as §3
[26] = system: Human immunodeficiency virus 1; test: Selectivity ratio of IC50 for HIV1 isolate R8 reverse transcriptase K103N mutant to IC50 for HIV1 isolate R8 reverse transcriptase
[27] = system: Human immunodeficiency virus 1; test: Ratio of EC95 for HIV1 isolate R8 harboring reverse transcriptase Y181C mutant in presence of 50% human serum to EC95 for HIV1 isolate R8 harboring wild type reverse transcriptase in presence of 50% human serum; type: functional; outline: as §1
[28] = system: Human immunodeficiency virus 1; test: Antiviral activity against HIV1 isolate R8 harboring reverse transcriptase K103N mutant infected in human MT4 cells assessed as inhibition of viral replication after 72 hrs in presence of 50% human serum; type: functional; settings: Human immunodeficiency virus 1, isolate R8, MT4, 72 h; outline: as §2
[29] = system: Human immunodeficiency virus 1; test: Ratio of EC95 for HIV1 isolate R8 harboring reverse transcriptase K103N and Y181C mutant in presence of 50% human serum to EC95 for HIV1 isolate R8 harboring wild type reverse transcriptase in presence of 50% human serum; type: functional; outline: as §1
[30] = system: Human immunodeficiency virus 1; test: Antiviral activity against HIV1 CRF02_AG harboring mutant reverse transcriptase relative to HIV1 CNDO with wild type reverse transcriptase; type: functional; outline: as §4
[31] = system: Human immunodeficiency virus 1; test: Ratio of EC95 for HIV1 isolate R8 harboring reverse transcriptase K103N mutant in presence of 50% human serum to EC95 for HIV1 isolate R8 harboring wild type reverse transcriptase in presence of 50% human serum; type: functional; outline: as §1
[32] = Cytotoxicity against activated human macrophage after 24 to 72 hrs by alamar blue assay; type: cell-based; outline: as §3
[33] = system: Human immunodeficiency virus 1; test: Antiviral activity against HIV1 isolate R8 harboring reverse transcriptase K103N mutant infected in human MT4 cells assessed as inhibition of viral replication after 72 hrs in presence of 10% FBS; type: functional; settings: Human immunodeficiency virus 1, isolate R8, MT4, 72 h; outline: as §2
[34] = system: Human immunodeficiency virus 1; test: Antiviral activity against HIV1 isolate R8 harboring reverse transcriptase K103N and G190A mutant relative to drug-sensitive HIV1 CNDO; type: functional; outline: as §4
[35] = system: Human immunodeficiency virus 1; test: Antiviral activity against HIV1 clade F1 harboring mutant reverse transcriptase relative to HIV1 CNDO with wild type reverse transcriptase; type: functional
[36] = system: Human immunodeficiency virus 1; test: Antiviral activity against HIV1 isolate R8 harboring reverse transcriptase K103N and Y181C mutant infected in human MT4 cells assessed as inhibition of viral replication after 72 hrs in presence of 10% FBS; type: functional; settings: Human immunodeficiency virus 1, isolate R8, MT4, 72 h; outline: as §2
[37] = system: Human immunodeficiency virus 1; test: Ratio of EC95 for HIV1 isolate R8 harboring wild type reverse transcriptase in presence of 50% human serum to EC95 for HIV1 isolate R8 harboring wild type reverse transcriptase in presence of 10% FBS; type: functional; outline: as §1
[38] = Cytotoxicity against activated human monocyte after 24 to 72 hrs by alamar blue assay; type: cell-based; outline: as §3
[39] = system: Human immunodeficiency virus 1; test: Ratio of EC95 for HIV1 isolate R8 harboring reverse transcriptase K103N mutant in presence of 50% human serum to EC95 for HIV1 isolate R8 harboring reverse transcriptase K103N mutant in presence of 10% FBS; type: functional; outline: as §1
[40] = system: Human immunodeficiency virus 1; test: Antiviral activity against HIV1 clade G harboring mutant reverse transcriptase relative to HIV1 CNDO with wild type reverse transcriptase; type: functional
HL-60 = test: Cytotoxicity against human HL60 cells after 24 to 72 hrs by alamar blue assay; type: cell-based; outline: as §3
[41] = Cytotoxicity against stationary-phase human macrophage after 24 to 72 hrs by alamar blue assay; type: cell-based; outline: as §3
[42] = system: Human immunodeficiency virus 1; test: Antiviral activity against HIV1 clade H harboring mutant reverse transcriptase relative to HIV1 CNDO with wild type reverse transcriptase; type: functional
[43] = system: Human immunodeficiency virus 1; test: Antiviral activity against HIV1 CRF17_BF harboring mutant reverse transcriptase relative to HIV1 CNDO with wild type reverse transcriptase; type: functional; outline: as §4
Plasma = test: Plasma protein binding in HIV1 infected patient; type: ADME, cell-free; settings: human

N#Cc1cc(Cl)cc(Oc2cc(OCc3n[nH]c4nc(N)ccc34)ccc2Cl)c1
fold change (FC) [1]: 2
fold change (FC) [2]: 4
EC95 [3]: 447 nM
EC95 [4]: 4.4 nM
EC50 [5]: > 3000 nM
fold change (FC) [6]: 0.9
fold change (FC) [7]: 0.73
fold change (FC) [8]: 0.56
fold change (FC) [9]: 1.07
EC50 [10]: > 3000 nM
fold change (FC) [11]: 0.18
EC95 [12]: 29 nM
EC50 (PBMC [13]): > 3000 nM
EC50 [14]: > 3000 nM
EC50 [15]: > 3000 nM
EC50 (MT4): > 3000 nM
EC95 [16]: 184 nM
fold change (FC) [17]: > 100
fold change (FC) [18]: 0.84
EC95 [19]: 30 nM
fold change (FC) [20]: 0.3
fold change (FC) [21]: 4
fold change (FC) [22]: 0.9
fold change (FC) [23]: 1.25
fold change (FC) [24]: > 100
EC50 (PBMC [25]): > 3000 nM
fold change (FC) [26]: 2
fold change (FC) [27]: 6
EC95 [28]: 58 nM
fold change (FC) [29]: 15
fold change (FC) [30]: 0.92
fold change (FC) [31]: 2
EC50 [32]: > 3000 nM
EC95 [33]: 13 nM
fold change (FC) [34]: 5
fold change (FC) [35]: 0.72
EC95 [36]: 128 nM
fold change (FC) [37]: 4
EC50 [38]: > 3000 nM
fold change (FC) [39]: 4
fold change (FC) [40]: 0.58
EC50 (HL-60): > 3000 nM
EC50 [41]: > 3000 nM
fold change (FC) [42]: 0.22
fold change (FC) [43]: 1.15
Activity (Plasma): 96.5%
